PGC1a acetyl inh – lowers PGC1a acetylation signal in U2OS cells | AlphaScreen anti-acetyl-lysine; with virally co-expressed GCN5 acetyltransferase | inhibition, % at 15.6 µM | actives 0.17% (n = 350,000) | AID 651687;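 active means every replicate shows inhibition of at least 40%; inconclusive means mean inhibition at least 40% but some replicate below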;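 further: 0% = neutral control wells and 100% = positive control wells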
ERAP1 HTS inh – ERAP1 (human) enzyme inhibition. actives 0.15% (n = 340,000). recombinant ERAP1, Leu-AMC fluorescence, 60 min. inhibition, % at 10.7 µM. Q9NZ08;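 active means mean replicate inhibition of at least 30%, or all replicates individually reaching that 30% level; inactive means mean below 30% and not every replicate reaching it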;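 further: 0% = neutral control wells and 100% = L-leucinethiol positive control wells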
FGF22 binding – shifts melting point of recombinant human FGF22; Q9HCT0; recombinant FGF22 thermal shift, SYPRO orange fluorescence; percent of sucrose octasulfate shift, DMSO zero; activity (Tm shift, normalised), % at 9.99 µM; actives 1.5% (n = 340,000);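 active means mean Tm shift, scaled 0 neutral to 100 positive control, at about 1.3% or above, every replicate too, limit read from the data; inconclusive means no clear call, values can overlap the other calls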
Target sequence (Q9HCT0 whole entry, looked up): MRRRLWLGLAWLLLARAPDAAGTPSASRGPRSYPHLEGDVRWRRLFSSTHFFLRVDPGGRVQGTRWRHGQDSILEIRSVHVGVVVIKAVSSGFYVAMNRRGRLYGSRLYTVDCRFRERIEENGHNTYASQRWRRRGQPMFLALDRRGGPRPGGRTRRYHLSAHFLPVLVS
Cneo AK release – Cryptococcus neoformans lysis via adenylate kinase release; C. neoformans lysis, adenylate kinase release luminescence, 4 h; normalised: neutral wells 0, clomiphene wells 100; lysis activity, % at 15 µM; actives 0.2% (n = 360,000); AID 651654;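 active means mean lysis activity across replicates of at least 80%, whatever share of replicates individually reach that level; inactive means mean lysis activity below 80%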
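Material: C. neoformans cells; Schedule: 4 h static compound exposure, 37 °C, read 1 h post-reagent; Measured by: adenylate kinase release luminescence; Read-out: signal increase indicating cell lysis; Controls: Clomiphene as positive lysis control.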
Ecoli rRNA inh – selective bacterial rRNA inhibition in E. coli; E. coli WT GFP vs humanized-ribosome RFP mutants, fluorescence, 24 h; active compounds read low; DMSO median 0, no signal -100; GFP signal change (wild-type ribosome), % (concentration not given with the values); actives 1.6% (n = 350,000); AID 720706;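 active means significant combined selectivity score with lowered wild-type GFP, culture density cut under 30%, mutant RFP and density less affected; inactive means any of these conditions unmet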
HIV Env fusion – blocks HIV Env-driven cell-cell fusion | inhibition, % at 12.3 µM | AID 651610 | HeLa-JRFL Env/CEM21 cell fusion, luciferase | actives 1.1% (n = 360,000);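 active means mean replicate inhibition score of at least 50 and every replicate individually at or above 50; inconclusive means only one of the two criteria met; inactive means mean below 50 and not all replicates reaching 50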;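 further: 0% = plate neutral controls and 100% = maraviroc near 300 nM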
Starred values were filed as active, the others as inactive; u = inconclusive; x = not tested or not shown; [ ] = remark or other dose. Only some compounds are listed: those with a hit (about 3.5% of all), similar ones and a draw of the others.

SMILES | PGC1a acetyl inh | ERAP1 HTS inh | FGF22 binding | Cneo AK release | Ecoli rRNA inh | HIV Env fusion
CC1(c2ccccc2)NC(=O)N(CC(=O)N2CCc3ccccc32)C1=O (stereo unspecified) | 4.9 | 0.5 | -0.1 | -2.3 | 3.2 | -20.0
Cc1cc(=O)oc2c(C)c(OC(C)C(=O)NCC3CCC(C(=O)O)CC3)ccc12 (stereo unspecified) | -6.2 | 3.2 | 0.2 | -0.6 | x | x
Cc1cccc(NC(=S)N/N=C/c2cccc(O)c2)c1C | -10.8 | x | 0.1 | 0.1 | -23.5* | -50.6
CCCCCCNC(=O)CNC(=S)N(Cc1cccs1)C1CCCCC1 | -8.7 | 0.2 | 0.2 | -3.4 | -6.3 | 58.8*
O=C(Nc1ccc(Nc2ccccc2)cc1)c1ccc(Cl)cc1[N+](=O)[O-] | 1.7 | -7.0 | 0.0 | 4.9 | -27.4* | -15.7
NC(Cc1ccc(C(F)(F)F)cc1)c1csc(NC(=O)Nc2ccccc2)n1 (stereo unspecified) | -1.6 | -1.2 | -0.1 | -2.0 | -61.2 | 77.7*
COc1ccc(NC(=O)c2ccccc2Oc2ccccc2)c(OC)c1 | x | 0.3 | -0.1 | -0.5 | -0.9 | 1.6
NC(=O)C1CC(=O)N(Cc2ccc3c(c2)OCO3)C(=Nc2ccccc2)S1 (stereo unspecified) | -1.7 | -0.5 | 0.0 | 1.7 | -18.0* | x
C[C@@H]1CCCCO[C@H](CN(C)Cc2ccccc2)[C@H](C)CN([C@@H](C)CO)C(=O)c2cc(NS(=O)(=O)c3cccs3)ccc2O1 | 3.4 | -23.6 | 0.0 | 86.2* | 0.8 | 4.2[16.7 µM]
Cc1cc(C)cc(N2CN=C3SCC(=O)N3C2)c1 | 4.8 | x | x | 0.7 | x | x
COC(=O)CCCCC1SCC2NC(=O)NC21 (stereo unspecified) | 4.6 | -2.7 | 0.5 | x | 23.7 | 0.6
Cc1ccc(-n2nc3c(c2NC(=O)c2ccco2)CS(=O)C3)cc1 (stereo unspecified) | x | -0.5 | 0.1 | 1.7 | 16.6 | 88.3*
CCOC(=O)C1CCCN(C(=O)CN2C(=O)c3ccccc3C2=O)C1 (stereo unspecified) | x | x | x | 6.5 | x | -73.3
Cc1ccc(S(=O)(=O)NCCC(=O)OCC(=O)Nc2cccc(S(=O)(=O)NC3=NCCCCC3)c2)cc1 | -2.4 | -6.4 | 41.8 | -0.1 | -0.8 | 2.8
C[C@@H]1CN([C@@H](C)CO)C(=O)Cc2cc(NS(=O)(=O)c3ccc(F)cc3)ccc2O[C@H]1CN(C)CC1CCCCC1 | -6.1 | 1.5 | -0.1 | -1.4 | 0.7 | x
COC(=O)[C@H](Cc1ccccc1)NC(=O)N1CCN(c2ccc(F)cc2)CC1 | -4.6 | -2.8 | 0.0 | -4.4 | -19.6* | -4.0
CCOc1ccc(C(=O)O/N=C(\N)c2ccccn2)cc1 | 1.3 | 0.5 | 0.1 | -11.2 | 1.7 | 63.3*
O=Cc1cn(CCOc2ccccc2F)c2ccccc12 | 2.7 | -1.3 | 0.1 | -8.4 | -42.0* | -18.0
NS(=O)(=O)c1ccc(NC(=O)COC(=O)c2cnccn2)cc1 | 4.4 | -1.6 | 43.0* | 2.7 | x | -4.0
C[C@H](CO)N1C[C@H](C)[C@H](CN(C)CC2CC2)Oc2ccc(NS(=O)(=O)c3cn(C)cn3)cc2C1=O | 11.9 | 0.9 | -0.2 | -4.8 | 3.2 | 16.4[16.7 µM]
CC(C)C[C@H]1COc2cccc(N3CCOCC3)c2S(=O)(=O)N1 | x | -6.1 | -0.2 | x | 9.8 | 11.7
CCOc1cccc(N(C(=O)Cc2cccs2)C(C(=O)NC2CCCCC2)c2cccn2C)c1 (stereo unspecified) | -13.7 | x | x | -1.6 | x | 88.7*
Cc1ccc(O)c(C(=O)/C=C/c2ccc3c(c2)OCCCO3)c1 | x | -1.7 | 0.3 | x | -12.6 | -76.2
Cc1cc2nnc(SCC(=O)N(C)C3CCS(=O)(=O)C3)n2c2ccccc12 (stereo unspecified) | -2.6 | -2.9 | 43.1* | x | -5.4 | 2.4
Cn1ncc([N+](=O)[O-])c1C(=O)NC1CCCCCC1 | 7.8 | 3.8 | 0.1 | 0.8 | 9.8 | x
O=S(=O)(Nc1cccnc1)c1ccc(F)cc1 | -6.1 | -5.6 | 0.0 | 0.7 | -0.1 | -10.0
CCOc1ccc(NC(=O)CN2CCN(C3c4ccccc4-c4ccccc43)CC2)cc1 | 5.5 | x | x | -4.1 | x | -67.1
O=C(C[C@H]1C[C@H]2c3cc(NC(=O)C4CCOCC4)ccc3O[C@H]2[C@@H](CO)O1)NCc1ccccc1 | 14.1 | 1.6 | -0.6 | 2.9 | 3.8 | 22.9[16.7 µM]
CCOC(=O)Cc1n[nH]c(=O)c2ccccc12 | x | 0.8 | 0.2 | 1.2 | 20.7 | -7.3

Source: PubChem BioAssay
